The text below walks through data of ChEMBL document CHEMBL4219118, “Cathepsin B inhibitors: Further exploration of the nitroxoline core” (Bioorg Med Chem Lett, 2018).

Active and inactive are the calls of the source. The rule behind the calls is not given here.

Data set [1] addresses T1, Cathepsin B (Homo sapiens, UniProt P07858). In words: Competitive inhibition of recombinant human cathepsin B endopeptidase activity assessed as inhibitory constant for enzyme-inhibitor complex using Z-Arg-Arg-AMC as substrate in presence of pH 4.5 acetate buffer by fluorescence assay. The procedure, abridged: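 Recombinant cathepsin B endopeptidase activity assayed with the small substrate Z-Arg-Arg-AMC at pH 4.5. Acidic conditions chosen to shift the enzyme toward the closed (exopeptidase) conformation. Ki reported.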

Data set [2] has as its target T1, Cathepsin B. In words: Inhibition of cathepsin B in human MCF-10A neoT cells assessed as proteolysis of extracellular membrane by measuring decrease in intracellular degradation of DQ-collagen 4 at 50 uM incubated for 2 hrs followed by DQ-collagen addition measured for 2 hrs by propidium iodide staining based flow cytometry relative to control. Type of data set: cell-based. A digest of the protocol: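 MCF-10A neoT cells (6 × 10⁴) treated with compound or DMSO. Intracellular DQ-collagen IV degradation measured by flow cytometry, with unlabeled cells as background. Reduction expressed versus DMSO. Mean of n = 3, run in duplicate.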
(Flow cytometry measures light scatter and fluorescence of single cells or particles in a stream.)

Data set [3] has as its target T1, Cathepsin B. The data set is described as follows: Inhibition of cathepsin B in human MCF-10A neoT cells assessed as proteolysis of extracellular membrane by measuring decrease in extracellular degradation of DQ-collagen 4 at 5 uM incubated for 6 hrs measured for 2 hrs by fluorescence based spectrofluorimetric assay relative to control. Type of data set: cell-based. The procedure, abridged: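 MCF-10A neoT cells (5 × 10⁴) incubated with DQ-collagen IV in the presence of compound or DMSO. Extracellular degradation product read by spectrofluorimetry. Mean of n = 3, six replicates per experiment.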

The subject of data set [4] is MCF-10A-neoT. In words: Antiinvasive activity against human MCF10AneoT cells at 5 uM incubated for 1 hr measured every 15 mins for 72 hrs by real time xCELLigence assay relative to control. In kind it is functional. A digest of the protocol: (§1)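 MCF-10A neoT cells (3 × 10⁴) seeded on Matrigel-coated (1 mg/mL) upper compartments of CIM-plates. Compound or DMSO (0.05%) added to growth medium in both upper and lower compartments. Invasion followed by impedance (cell index) for 72 h. Slopes (1/h) between 4 and 14 h converted to percentage invasion versus DMSO. Means of n = 2, each run in triplicate.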

In data set [5] the test system is MCF-10A-neoT. The data set is described as follows: Cytotoxicity against human MCF10AneoT cells assessed as decrease in cell viability after 72 hrs by MTS assay. In kind it is cell-based. A general note: Tetrazolium dyes change colour on reduction, which living cells bring about.
Data set [6] deals with T2, Pro-cathepsin H (Homo sapiens, UniProt P09668).
T2 sequence (P09668 whole entry): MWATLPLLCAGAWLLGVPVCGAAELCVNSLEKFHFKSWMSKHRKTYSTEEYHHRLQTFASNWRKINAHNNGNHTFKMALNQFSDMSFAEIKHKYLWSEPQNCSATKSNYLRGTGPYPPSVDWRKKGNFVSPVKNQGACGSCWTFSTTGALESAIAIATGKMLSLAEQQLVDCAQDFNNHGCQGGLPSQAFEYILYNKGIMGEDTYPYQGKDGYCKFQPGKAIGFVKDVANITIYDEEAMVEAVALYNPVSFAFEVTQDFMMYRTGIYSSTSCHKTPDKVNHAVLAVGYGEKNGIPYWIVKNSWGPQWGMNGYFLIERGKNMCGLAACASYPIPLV
In words: Non-competitive inhibition of human liver cathepsin H assessed as inhibitory constant for enzyme-substrate-inhibitor complex using R-AMC as substrate in presence of pH 6 phosphate buffer by fluorescence assay.

The target in data set [7] is T1, Cathepsin B. In words: Non-competitive inhibition of recombinant human cathepsin B exopeptidase activity assessed as inhibitory constant for enzyme-inhibitor complex using Abz-Gly-Ile-Val-Arg-Ala-Lys(Dnp)-OH as substrate in presence of pH 5 acetate buffer by fluorescence assay.
The target of data set [8] is T1, Cathepsin B. The data set is described as follows: Uncompetitive inhibition of recombinant human cathepsin B endopeptidase activity assessed as inhibitory constant for enzyme-substrate-inhibitor complex using Z-Arg-Arg-AMC as substrate in presence of pH 6 phosphate buffer by fluorescence assay.
The target in data set [9] is T1, Cathepsin B. In words: Non-competitive inhibition of recombinant human cathepsin B exopeptidase activity assessed as inhibitory constant for enzyme-substrate-inhibitor complex using Abz-Gly-Ile-Val-Arg-Ala-Lys(Dnp)-OH as substrate in presence of pH 5 acetate buffer by fluorescence assay.
Data set [10] deals with T2, Pro-cathepsin H. In words: Non-competitive inhibition of human liver cathepsin H assessed as inhibitory constant for enzyme-inhibitor complex using R-AMC as substrate in presence of pH 6 phosphate buffer by fluorescence assay.
Data set [11] addresses T3, Procathepsin L (Homo sapiens, UniProt P07711). The data set is described as follows: Competitive inhibition of recombinant human cathepsin L expressed in Escherichia coli assessed as inhibitory constant for enzyme-inhibitor complex using Z-FR-AMC as substrate in presence of pH 6 phosphate buffer by fluorescence assay.
The test system of data set [12] is U-87 MG. In words: Cytotoxicity against human U87MG cells assessed as decrease in cell viability after 72 hrs by MTS assay. The conditions noted are these: u-87mg atcc. In kind it is cell-based.
Data set [13] addresses T3, Procathepsin L. The data set is described as follows: Non-competitive inhibition of recombinant human cathepsin L expressed in Escherichia coli assessed as inhibitory constant for enzyme-inhibitor complex using Z-FR-AMC as substrate in presence of pH 6 phosphate buffer by fluorescence assay.
In data set [14] the target is T3, Procathepsin L. The data set is described as follows: Non-competitive inhibition of recombinant human cathepsin L expressed in Escherichia coli assessed as inhibitory constant for enzyme-substrate-inhibitor complex using Z-FR-AMC as substrate in presence of pH 6 phosphate buffer by fluorescence assay.
Data set [15] concerns the target T1, Cathepsin B. In words: Mixed inhibition of recombinant human cathepsin B exopeptidase activity assessed as inhibitory constant for enzyme-inhibitor complex using Abz-Gly-Ile-Val-Arg-Ala-Lys(Dnp)-OH as substrate in presence of pH 5 acetate buffer by fluorescence assay.
Data set [16] has as its target T2, Pro-cathepsin H. The data set is described as follows: Uncompetitive inhibition of human liver cathepsin H assessed as inhibitory constant for enzyme-substrate-inhibitor complex using R-AMC as substrate in presence of pH 6 phosphate buffer by fluorescence assay.
In data set [17] the target is T1, Cathepsin B. In words: Mixed inhibition of recombinant human cathepsin B exopeptidase activity assessed as inhibitory constant for enzyme-substrate-inhibitor complex using Abz-Gly-Ile-Val-Arg-Ala-Lys(Dnp)-OH as substrate in presence of pH 5 acetate buffer by fluorescence assay.
For data set [18], the target named is T1, Cathepsin B. The data set is described as follows: Mixed inhibition of recombinant human cathepsin B endopeptidase activity assessed as inhibitory constant for enzyme-inhibitor complex using Z-Arg-Arg-AMC as substrate in presence of pH 6 phosphate buffer by fluorescence assay.
For data set [19], the target named is T1, Cathepsin B. In words: Inhibition of cathepsin B in human MCF-10A neoT cells assessed as proteolysis of extracellular membrane by measuring decrease in extracellular degradation of DQ-collagen 4 at 2.5 uM incubated for 6 hrs measured for 2 hrs by fluorescence based spectrofluorimetric assay. Type of data set: cell-based. A digest of the protocol:
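MCF-10A neoT cells (5 × 10⁴) exposed to compound or DMSO vehicle control with DQ-collagen IV. Fluorescence of the extracellular cleavage product measured by spectrofluorimetry. Mean ± SEM of n = 3 experiments, each in six replicates.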

The target of data set [20] is T1, Cathepsin B. The data set is described as follows: Inhibition of cathepsin B in human MCF-10A neoT cells assessed as proteolysis of extracellular membrane by measuring decrease in intracellular degradation of DQ-collagen 4 at 25 uM incubated for 2 hrs followed by DQ-collagen addition measured for 2 hrs by propidium iodide staining based flow cytometry relative to control. In kind it is cell-based. A digest of the protocol: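 Intracellular DQ-collagen IV degradation in MCF-10A neoT cells (6 × 10⁴) treated with compound or DMSO, read by flow cytometry. Unlabeled cells served as background. Reduction in intracellular signal reported against DMSO as mean ± SEM, n = 3 experiments, each in duplicate.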

The subject of data set [21] is MCF-10A-neoT. The data set is described as follows: Antiinvasive activity against human MCF10AneoT cells at 2.5 uM incubated for 1 hr measured every 15 mins for 72 hrs by real time xCELLigence assay relative to control. Type of data set: functional, cell-based. A digest of the protocol:
as §1

The target of data set [22] is T1, Cathepsin B. In words: Mixed inhibition of recombinant human cathepsin B endopeptidase activity assessed as inhibitory constant for enzyme-substrate-inhibitor complex using Z-Arg-Arg-AMC as substrate in presence of pH 6 phosphate buffer by fluorescence assay.

T3 sequence (P07711 whole entry): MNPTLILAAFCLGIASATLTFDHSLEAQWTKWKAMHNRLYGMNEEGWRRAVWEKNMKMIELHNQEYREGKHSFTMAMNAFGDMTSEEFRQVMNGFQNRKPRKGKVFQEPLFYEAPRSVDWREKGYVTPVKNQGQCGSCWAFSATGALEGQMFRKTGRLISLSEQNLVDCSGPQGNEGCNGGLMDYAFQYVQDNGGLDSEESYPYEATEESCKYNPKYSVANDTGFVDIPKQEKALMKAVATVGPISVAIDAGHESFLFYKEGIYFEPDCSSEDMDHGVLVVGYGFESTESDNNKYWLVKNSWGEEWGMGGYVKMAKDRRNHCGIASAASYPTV

As usually defined, the Ki is a measure of affinity in units of concentration, obtained from inhibition or displacement. In general, inhibition refers to the share of the control response that was lost under treatment. For `N#CC1(NC(=O)c2cc([N+](=O)[O-])c3cccnc3c2O)CC1`, the Ki result in data set [1] was “Not Active”; in data set [6], 329 µM; in [7], 185 µM; in data set [8], 124 µM; in [9], 185 µM; in data set [10], 329 µM. In data set [11], the inhibition constant Ki turned out to be 195 µM. In [2], the inhibition is 15%. In data set [3], the inhibition result is “Active”. The Activity in data set [4] is 70%; in data set [5], “Non-Toxic”; in data set [12], “Non-Toxic”.

`N#CCNC(=O)c1cc([N+](=O)[O-])c2cccnc2c1O`: the Ki in data set [1] (read-out: Ki) amounted to 206 µM; in data set [13], 155 µM; in data set [14], 155 µM; in data set [15], 128 µM; in data set [8] it was 67 µM; in [16], 462 µM. The Ki in data set [17] came out at 30 µM. In data set [2], the inhibition stood at 60%. The inhibition result in data set [3] is “Active”. In addition, the Activity was 20% in [4], “Non-Toxic” in [5] and “Non-Toxic” in data set [12].

Take `Cc1ccc2c([N+](=O)[O-])ccc(O)c2n1`: the Ki in data set [18] is 181 µM; in data set [1] (read-out: Ki), 153 µM; in data set [15], 469 µM; in [6], 89 µM; in [22], 99 µM; in [10], 89 µM. For the same compound, the Ki in [11] was 122 µM; in data set [17] it was 77 µM. Also, in [19], the inhibition result was “Active”. Further, in data set [20], the inhibition was 80%. Moreover, the result in [21] was inactive. Further, the Activity result in data set [5] and in data set [12] was “Non-Toxic” throughout.
